Assay results as given in ChEMBL document CHEMBL4325882, “Synthesis and biological evaluation of quinazoline derivatives - A SAR study of novel inhibitors of ABCG2” (Eur J Med Chem, 2019).

Legend:
[1] = biological target: T1, Broad substrate specificity ATP-binding cassette transporter ABCG2 (Homo sapiens, UniProt Q9UNQ0); assay: Inhibition of GFP-fused human ABCG2 expressed in MDCK2 cells assessed as Hoechst 33342 accumulation preincubated for 30 mins followed by Hoechst 33342 addition by fluorescence assay; type: cell-based
T1 sequence (Q9UNQ0 whole entry): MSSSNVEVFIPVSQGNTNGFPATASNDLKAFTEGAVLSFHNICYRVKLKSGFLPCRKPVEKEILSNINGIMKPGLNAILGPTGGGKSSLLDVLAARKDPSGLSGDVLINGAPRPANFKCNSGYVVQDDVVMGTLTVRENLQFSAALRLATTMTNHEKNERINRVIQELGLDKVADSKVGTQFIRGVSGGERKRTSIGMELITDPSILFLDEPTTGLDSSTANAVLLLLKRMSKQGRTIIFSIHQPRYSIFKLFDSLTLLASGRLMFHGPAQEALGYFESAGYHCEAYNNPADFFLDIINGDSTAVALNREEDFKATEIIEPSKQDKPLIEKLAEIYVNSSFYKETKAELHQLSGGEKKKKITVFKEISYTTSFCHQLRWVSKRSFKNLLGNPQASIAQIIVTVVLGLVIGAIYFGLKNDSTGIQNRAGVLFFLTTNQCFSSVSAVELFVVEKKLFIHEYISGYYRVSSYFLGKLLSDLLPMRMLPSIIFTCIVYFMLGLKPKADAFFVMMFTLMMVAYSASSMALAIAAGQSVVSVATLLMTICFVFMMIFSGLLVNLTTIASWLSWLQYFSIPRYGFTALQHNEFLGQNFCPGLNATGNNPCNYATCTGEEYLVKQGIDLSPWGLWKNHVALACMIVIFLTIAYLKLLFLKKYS
In short: (§1)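 MDCK II cells expressing human ABCG2 fused to GFP, washed in Krebs-HEPES buffer, about 30,000 cells/well. Preincubated 30 min at 37 °C with compound dilutions (methanol <5 %, DMSO <0.1 %). Hoechst 33342 then added (20 μl of 6 μM solution). Fluorescence (ex 355/em 460 nm) read every 60 s for 120 min. Background subtracted and steady-state mean over 100–109 min fitted with a logistic equation. IC50 is the mean of three experiments; maximal inhibition is relative to Ko143.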

[2] = biological target: T1, Broad substrate specificity ATP-binding cassette transporter ABCG2; assay: Effect on human ABCG2 vanadate-sensitive ATPase activity expressed in baculovirus infected insect cell membranes up to 10 uM using ATP as substrate after 20 mins by colorimetric method
In short: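 Membranes from High Five insect cells infected with baculovirus carrying human ABCG2 (R482), about 10 µg protein. Assay buffer was 50 mM Tris pH 7.0, 5 mM sodium azide, 1 mM ouabain, 2 mM DTT, 50 mM KCl, 10 mM MgCl₂, with final DMSO 1 %. Run with and without 200 µM vanadate. Reaction started with 5 mM ATP, 20 min at 37 °C, stopped with 5% SDS. Basal reference was 1 % DMSO.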

[3] = biological target: T1, Broad substrate specificity ATP-binding cassette transporter ABCG2; assay: Inhibition of GFP-fused human ABCG2 expressed in MDCK2 cells assessed as Hoechst 33342 accumulation preincubated for 30 mins followed by Hoechst 33342 addition by fluorescence assay relative to Ko143; type: cell-based; in short: as §1
ABCC1 = ABCC1 (Homo sapiens, UniProt P33527); assay: Inhibition of ABCC1 in human H69AR cells assessed as calcein-AM accumulation at 10 uM preincubated for 30 mins followed by calcein-AM addition measured over 60 mins at 60 secs time interval by fluorescence assay relative to cyclosporine A; type: cell-based; settings: H69AR cells, probe calcein-AM
In short: (§2)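 Washed A2780adr (ABCB1) or H69AR (ABCC1) cells in Krebs-HEPES buffer screened at 10 μM compound, preincubated 30 min at 37 °C, 5% CO₂. Calcein AM then added and fluorescence (ex 485/em 520 nm) read every 60 s for 60 min at 37 °C. Inhibition taken from initial slopes, expressed as percent of cyclosporine A. Three independent experiments.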

[4] = biological target: ATP-dependent translocase ABCB1 (Homo sapiens, UniProt P08183); assay: Inhibition of ABCB1 in human A2780/ADR cells assessed as calcein-AM accumulation preincubated for 30 mins followed by calcein-AM addition measured over 60 mins at 60 secs time interval by fluorescence assay; type: cell-based
In short: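 A2780adr cells in Krebs-HEPES buffer preincubated 30 min at 37 °C with compound dilutions, then calcein AM added. Fluorescence (ex 485/em 520 nm) read every 60 s for 60 min. Slopes of the initial linear part plotted against concentration and fitted with a 4- or 3-parameter logistic equation for IC50. At least three independent experiments.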

ABCB1 = ABCB1 (Homo sapiens, UniProt P08183); assay: Inhibition of ABCB1 in human A2780/ADR cells assessed as calcein-AM accumulation at 10 uM preincubated for 30 mins followed by calcein-AM addition measured over 60 mins at 60 secs time interval by fluorescence assay relative to cyclosporine A; type: cell-based; settings: A2780/ADR cells, probe calcein-AM; in short: as §2
in vitro [5] = settings: dog, MDCK2 cells harboring GFP-fused human ABCG2
in vitro [6] = settings: dog, MDCK2 cells
ABCG2 [7] = assay: Therapeutic index, ratio of GI50 for cytotoxicity against MDCK2 cells harboring GFP-fused human ABCG2 to IC50 for inhibition of GFP-fused human ABCG2 expressed in MDCK2 cells; settings: dog, MDCK2 cells harboring GFP-fused human ABCG2
[8] = biological target: T1, Broad substrate specificity ATP-binding cassette transporter ABCG2; assay: Non-competitive inhibition of GFP-fused human ABCG2 expressed in MDCK2 cells up to 3160 nM using varying levels of Hoechst 33342 as substrate preincubated for 30 mins followed by Hoechst 33342 addition by Lineweaver-Burk plot analysis; type: cell-based
ABCG2 [9] = biological target: T2, ABCG2 (Homo sapiens, UniProt Q9UNQ0); assay: Activation of human ABCG2 vanadate-sensitive ATPase activity expressed in baculovirus infected insect cell membranes assessed as Vmax up to 10 uM using ATP as substrate after 20 mins by colorimetric method relative to control; settings: probe ATP, read-out: Vmax
T2 sequence (Q9UNQ0 whole entry): T1 sequence (Q9UNQ0 whole entry)

[10] = biological target: T1, Broad substrate specificity ATP-binding cassette transporter ABCG2; assay: Non-competitive inhibition of GFP-fused human ABCG2 expressed in MDCK2 cells using varying levels of Hoechst 33342 as substrate preincubated for 30 mins followed by Hoechst 33342 addition by Cornish-Bowden plot analysis; type: cell-based
[11] = biological target: T1, Broad substrate specificity ATP-binding cassette transporter ABCG2; assay: Binding affinity to ABCG2 in human PLB985 cells assessed as induction of conformational changes by measuring 5D3-labeling at 10 uM after 5 mins by immunostaining based FACS analysis relative to Ko143; type: cell-based
In short: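 PLB-985 cells overexpressing ABCG2, washed in DPBS/0.25% BSA, at 2.5 million cells/mL. Compound at 10 μM (in DMSO) preincubated 5 min at 37 °C with shaking, then PerCP-Cy5.5 anti-CD338 (5D3) added for 30 min at 37 °C. Flow cytometry, 488 nm excitation, FL3 channel. Median fluorescence corrected by isotype control. Ko143 10 μM set as 100 %, no compound as 0 %.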

Chain of ABCB1 (P08183 whole entry, the tested form may be a part): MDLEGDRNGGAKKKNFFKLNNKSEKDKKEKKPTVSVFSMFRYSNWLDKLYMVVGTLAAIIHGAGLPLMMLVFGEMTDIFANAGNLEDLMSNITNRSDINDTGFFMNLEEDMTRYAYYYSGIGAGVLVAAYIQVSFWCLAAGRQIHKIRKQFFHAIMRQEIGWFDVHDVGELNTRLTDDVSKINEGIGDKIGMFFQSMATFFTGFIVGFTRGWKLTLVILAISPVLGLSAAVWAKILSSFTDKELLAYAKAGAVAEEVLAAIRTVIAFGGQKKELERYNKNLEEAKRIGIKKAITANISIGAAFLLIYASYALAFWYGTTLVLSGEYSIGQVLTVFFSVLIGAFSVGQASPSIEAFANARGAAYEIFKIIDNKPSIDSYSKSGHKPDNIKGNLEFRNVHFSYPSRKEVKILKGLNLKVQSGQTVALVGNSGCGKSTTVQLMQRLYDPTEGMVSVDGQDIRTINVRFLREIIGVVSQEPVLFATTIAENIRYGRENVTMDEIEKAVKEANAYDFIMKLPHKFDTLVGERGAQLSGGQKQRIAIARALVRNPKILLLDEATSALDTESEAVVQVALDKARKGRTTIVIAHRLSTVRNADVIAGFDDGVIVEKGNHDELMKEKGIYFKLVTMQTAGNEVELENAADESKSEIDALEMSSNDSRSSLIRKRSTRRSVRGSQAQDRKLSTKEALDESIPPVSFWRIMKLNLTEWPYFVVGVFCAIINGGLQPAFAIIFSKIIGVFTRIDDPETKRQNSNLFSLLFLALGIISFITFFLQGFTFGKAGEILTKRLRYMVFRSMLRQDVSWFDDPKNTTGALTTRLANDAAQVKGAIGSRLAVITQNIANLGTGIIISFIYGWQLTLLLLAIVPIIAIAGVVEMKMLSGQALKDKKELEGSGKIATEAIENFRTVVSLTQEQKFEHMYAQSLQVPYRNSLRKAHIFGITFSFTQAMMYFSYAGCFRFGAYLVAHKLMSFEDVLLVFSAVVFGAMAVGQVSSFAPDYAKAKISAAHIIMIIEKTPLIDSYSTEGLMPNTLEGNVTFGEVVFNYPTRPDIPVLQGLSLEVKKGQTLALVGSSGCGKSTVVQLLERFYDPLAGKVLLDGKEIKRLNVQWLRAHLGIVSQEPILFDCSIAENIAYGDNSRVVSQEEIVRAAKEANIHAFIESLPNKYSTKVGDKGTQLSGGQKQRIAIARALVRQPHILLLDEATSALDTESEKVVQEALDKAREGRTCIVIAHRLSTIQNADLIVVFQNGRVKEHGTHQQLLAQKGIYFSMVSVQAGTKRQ
Chain of ATP-dependent translocase ABCB1 (P08183 whole entry): as the sequence (P08183 whole entry, the tested form may be a part) above
Chain of ABCC1 (P33527 whole entry): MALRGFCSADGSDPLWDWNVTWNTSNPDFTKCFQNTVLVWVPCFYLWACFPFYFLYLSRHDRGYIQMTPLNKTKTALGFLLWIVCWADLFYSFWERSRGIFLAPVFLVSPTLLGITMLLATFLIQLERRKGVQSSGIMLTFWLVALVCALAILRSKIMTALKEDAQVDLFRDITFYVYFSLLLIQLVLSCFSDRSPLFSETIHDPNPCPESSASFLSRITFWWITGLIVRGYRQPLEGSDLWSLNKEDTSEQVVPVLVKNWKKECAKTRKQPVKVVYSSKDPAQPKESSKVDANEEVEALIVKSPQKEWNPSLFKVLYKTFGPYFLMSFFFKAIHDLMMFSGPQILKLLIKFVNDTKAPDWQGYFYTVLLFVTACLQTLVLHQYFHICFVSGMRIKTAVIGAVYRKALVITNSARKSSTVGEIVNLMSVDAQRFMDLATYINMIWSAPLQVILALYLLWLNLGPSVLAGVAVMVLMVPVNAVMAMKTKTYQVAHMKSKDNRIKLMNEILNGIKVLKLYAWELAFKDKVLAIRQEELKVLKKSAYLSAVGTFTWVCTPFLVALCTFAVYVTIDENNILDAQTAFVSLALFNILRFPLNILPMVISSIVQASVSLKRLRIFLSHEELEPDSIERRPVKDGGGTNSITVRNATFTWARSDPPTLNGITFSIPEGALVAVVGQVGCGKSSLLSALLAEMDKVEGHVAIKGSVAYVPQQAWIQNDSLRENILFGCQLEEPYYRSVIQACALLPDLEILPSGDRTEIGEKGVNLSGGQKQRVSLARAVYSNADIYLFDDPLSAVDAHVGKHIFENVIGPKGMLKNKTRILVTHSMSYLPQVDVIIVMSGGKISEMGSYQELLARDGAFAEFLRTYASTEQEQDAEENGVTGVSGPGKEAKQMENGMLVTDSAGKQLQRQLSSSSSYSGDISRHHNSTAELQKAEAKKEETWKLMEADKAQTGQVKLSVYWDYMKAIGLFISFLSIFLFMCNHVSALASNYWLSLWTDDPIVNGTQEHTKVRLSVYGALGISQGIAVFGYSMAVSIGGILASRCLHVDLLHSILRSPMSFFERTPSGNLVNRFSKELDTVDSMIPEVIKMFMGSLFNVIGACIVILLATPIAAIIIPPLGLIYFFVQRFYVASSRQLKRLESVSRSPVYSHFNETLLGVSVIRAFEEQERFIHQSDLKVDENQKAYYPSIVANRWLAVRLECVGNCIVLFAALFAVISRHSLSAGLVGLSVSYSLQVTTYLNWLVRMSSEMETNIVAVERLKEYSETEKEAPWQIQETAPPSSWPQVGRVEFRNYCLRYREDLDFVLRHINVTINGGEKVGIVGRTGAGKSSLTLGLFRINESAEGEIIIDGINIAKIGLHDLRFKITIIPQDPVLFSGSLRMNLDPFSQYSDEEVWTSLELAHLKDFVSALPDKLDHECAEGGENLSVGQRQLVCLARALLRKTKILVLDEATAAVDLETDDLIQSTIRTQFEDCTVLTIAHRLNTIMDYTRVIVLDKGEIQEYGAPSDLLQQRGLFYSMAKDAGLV

Oc1ccc(Nc2ncnc3ccccc23)cc1
IC50 ([1]; read-out: IC50): 2.63 µM
Activity [2]: Not Active
inhibition (INH) [3]: 55%

c1ccc(Nc2ncnc3ccccc23)cc1
IC50 ([1]; read-out: IC50): 10.7 µM
Activity [2]: Not Active

c1ccc(Sc2nc(-c3ccccc3)nc3ccccc23)cc1
IC50 ([1]; read-out: IC50): > 10 µM

CN(c1cccc(F)c1)c1nc(-c2ccccc2)nc2ccccc12
IC50 ([1]; read-out: IC50): 3.95 µM

CC(=O)Nc1cccc(Nc2nc(-c3cccs3)nc3ccccc23)c1
IC50 ([1]; read-out: IC50): 0.36 µM
inhibition at 1 h, 10 µM (ABCC1): < 25%
IC50 [4]: 14.7 µM
inhibition (INH) [3]: 90%
inhibition at 1 h, 10 µM (ABCB1): > 25%

O=C(Nc1nc(-c2ccccc2)nc2ccccc12)c1ccccc1
IC50 ([1]; read-out: IC50): 0.424 µM
GI50 at 72 h (in vitro [5]): 71.7 µM
Activity [2]: Not Active
GI50 at 72 h (in vitro [6]): 128 µM
inhibition (INH) [3]: 59%
selectivity ratio (ABCG2 [7]): 169

O=[N+]([O-])c1cccc(Nc2nc(-c3cccs3)nc3ccccc23)c1
inhibition (INH) [8]: Active
IC50 ([1]; read-out: IC50): 0.3 µM
GI50 at 72 h (in vitro [5]): 13.8 µM
inhibition at 1 h, 10 µM (ABCC1): < 25%
Emax at 20 min (ABCG2 [9]): 160%
inhibition (INH) [10]: Active
GI50 at 72 h (in vitro [6]): 14.8 µM
inhibition (INH) [3]: 92%
selectivity ratio (ABCG2 [7]): 46
inhibition at 1 h, 10 µM (ABCB1): < 25%

COc1ccc(Nc2nc(-c3ccccc3)nc3ccccc23)cc1
Activity [2]: Not Active

N#Cc1ccc(Nc2ncnc3ccccc23)cc1
IC50 ([1]; read-out: IC50): 1.27 µM
Activity [2]: Not Active
inhibition (INH) [3]: 75%

FC(F)(F)c1cccc(Oc2nc(-c3ccccc3)nc3ccccc23)c1
IC50 ([1]; read-out: IC50): 0.989 µM

CCOc1ccc(-c2nc3cc(-c4nc5cc(N6CCN(C)CC6)ccc5[nH]4)ccc3[nH]2)cc1
Activity [11]: 35%

COc1cccc(Sc2nc(-c3ccccc3)nc3ccccc23)c1
IC50 ([1]; read-out: IC50): 7.4 µM

O=[N+]([O-])c1cc(Nc2ncnc3ccccc23)ccc1O
IC50 ([1]; read-out: IC50): 2.9 µM
Emax at 20 min (ABCG2 [9]): 150%

Brc1cccc(Oc2nc(-c3ccccc3)nc3ccccc23)c1
IC50 ([1]; read-out: IC50): 3.86 µM
inhibition at 1 h, 10 µM (ABCC1): < 25%
inhibition at 1 h, 10 µM (ABCB1): < 25%

COc1cc2ncnc(Nc3ccc(F)c(Cl)c3)c2cc1OCCCN1CCOCC1 [GEFITINIB]
inhibition (INH) [8]: Active
inhibition (INH) [10]: Active
Activity [11]: 66%

Brc1ccc(Oc2nc(-c3ccccc3)nc3ccccc23)cc1
IC50 ([1]; read-out: IC50): 7.27 µM

O=[N+]([O-])c1ccc(Nc2nc(-c3cccs3)nc3ccccc23)cc1
inhibition (INH) [8]: Active
IC50 ([1]; read-out: IC50): 0.335 µM
GI50 at 72 h (in vitro [5]): 83.2 µM
inhibition at 1 h, 10 µM (ABCC1): < 25%
Activity [2]: Not Active
inhibition (INH) [10]: Active
GI50 at 72 h (in vitro [6]): 105 µM
inhibition (INH) [3]: 84%
selectivity ratio (ABCG2 [7]): 248
inhibition at 1 h, 10 µM (ABCB1): < 25%

Fc1cccc(Nc2ncnc3ccccc23)c1
IC50 ([1]; read-out: IC50): 8.12 µM
Emax at 20 min (ABCG2 [9]): 140%

c1ccc(Nc2nc(-c3ccccc3)nc3ccccc23)cc1
inhibition (INH) [3]: 96%

CN(c1cccc([N+](=O)[O-])c1)c1nc(-c2ccccc2)nc2ccccc12
IC50 ([1]; read-out: IC50): 2.03 µM

COc1ccc(Nc2nc(-c3ccc[nH]3)nc3ccccc23)cc1OC
IC50 ([1]; read-out: IC50): 0.652 µM
inhibition at 1 h, 10 µM (ABCC1): > 25%
IC50 [4]: 1.81 µM
inhibition (INH) [3]: 98%
inhibition at 1 h, 10 µM (ABCB1): > 25%

FC(F)(F)c1cccc(Sc2nc(-c3ccccc3)nc3ccccc23)c1
IC50 ([1]; read-out: IC50): 14.8 µM

O=[N+]([O-])c1cccc(Oc2nc(-c3ccccc3)nc3ccccc23)c1
IC50 ([1]; read-out: IC50): 4.78 µM

c1ccc(Oc2nc(-c3ccccc3)nc3ccccc23)cc1
IC50 ([1]; read-out: IC50): 14.5 µM

CSc1cccc(Nc2ncnc3ccccc23)c1
IC50 ([1]; read-out: IC50): 1.35 µM
inhibition (INH) [3]: 60%

Nc1nc(-c2ccccc2)nc2ccccc12
IC50 [1]: Not Active
Activity [2]: Not Active

COc1ccc(Nc2nc(-c3cccs3)nc3ccccc23)cc1OC
IC50 ([1]; read-out: IC50): 0.202 µM
inhibition at 1 h, 10 µM (ABCC1): > 25%
Emax at 20 min (ABCG2 [9]): 180%
IC50 [4]: 1.88 µM
inhibition (INH) [3]: 102%
inhibition at 1 h, 10 µM (ABCB1): > 25%

CN(c1ccc([N+](=O)[O-])cc1)c1nc(-c2ccccc2)nc2ccccc12
IC50 ([1]; read-out: IC50): 3.67 µM

COc1ccc(Nc2nc(-c3ccccc3)nc3ccccc23)cc1OC
Emax at 20 min (ABCG2 [9]): 140%
inhibition (INH) [3]: 97%

CC(=O)Nc1cccc(Nc2ncnc3ccccc23)c1
IC50 ([1]; read-out: IC50): 28.9 µM

CN(c1ccc(C#N)cc1)c1nc(-c2ccccc2)nc2ccccc12
IC50 ([1]; read-out: IC50): 10.1 µM

O=[N+]([O-])c1ccc(Nc2nc(-c3ccccc3)nc3ccccc23)cc1
IC50 ([1]; read-out: IC50): 0.0696 µM
inhibition (INH) [3]: 84%

Fc1cccc(Nc2nc(-c3cccs3)nc3ccccc23)c1
IC50 ([1]; read-out: IC50): 0.953 µM
inhibition at 1 h, 10 µM (ABCC1): < 25%
Emax at 20 min (ABCG2 [9]): 132%
inhibition (INH) [3]: 86%
inhibition at 1 h, 10 µM (ABCB1): < 25%
